# The source made the active and inactive calls. The calls are words filed in the database; no cut-off is given here.
# What was measured:
# [1] = target: T1, Voltage-gated potassium channel, KQT; KCNQ2(Kv7.2)/KCNQ3(Kv7.3) (Homo sapiens) (UniProt O43526+O43525); experiment: Activation of KCNQ2/Q3 expressed in CHO cells at 100 uM by atomic absorption Rb'+ efflux assay; format: cell-based
# Procedure, shortened: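 Stable KCNQ2/KCNQ3 CHO cells were Rb+-loaded 3 h at 37 °C and washed. Compound was given once at a single screening concentration in 20 mM K+ depolarization buffer for 10 min. Supernatant Rb+ was measured by flame atomic absorption at 780 nm. A rubidium response under 15% of control was scored as no activity.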
# [2] = target: Voltage-gated potassium channel, KQT; KCNQ2(Kv7.2)/KCNQ3(Kv7.3) (Homo sapiens, UniProt O43525+O43526); experiment: Activation of KCNQ2/Q3 expressed in CHO cells by atomic absorption Rb'+ efflux assay; format: cell-based
# Chain of Voltage-gated potassium channel, KQT; KCNQ2(Kv7.2)/KCNQ3(Kv7.3) (O43526 whole entry): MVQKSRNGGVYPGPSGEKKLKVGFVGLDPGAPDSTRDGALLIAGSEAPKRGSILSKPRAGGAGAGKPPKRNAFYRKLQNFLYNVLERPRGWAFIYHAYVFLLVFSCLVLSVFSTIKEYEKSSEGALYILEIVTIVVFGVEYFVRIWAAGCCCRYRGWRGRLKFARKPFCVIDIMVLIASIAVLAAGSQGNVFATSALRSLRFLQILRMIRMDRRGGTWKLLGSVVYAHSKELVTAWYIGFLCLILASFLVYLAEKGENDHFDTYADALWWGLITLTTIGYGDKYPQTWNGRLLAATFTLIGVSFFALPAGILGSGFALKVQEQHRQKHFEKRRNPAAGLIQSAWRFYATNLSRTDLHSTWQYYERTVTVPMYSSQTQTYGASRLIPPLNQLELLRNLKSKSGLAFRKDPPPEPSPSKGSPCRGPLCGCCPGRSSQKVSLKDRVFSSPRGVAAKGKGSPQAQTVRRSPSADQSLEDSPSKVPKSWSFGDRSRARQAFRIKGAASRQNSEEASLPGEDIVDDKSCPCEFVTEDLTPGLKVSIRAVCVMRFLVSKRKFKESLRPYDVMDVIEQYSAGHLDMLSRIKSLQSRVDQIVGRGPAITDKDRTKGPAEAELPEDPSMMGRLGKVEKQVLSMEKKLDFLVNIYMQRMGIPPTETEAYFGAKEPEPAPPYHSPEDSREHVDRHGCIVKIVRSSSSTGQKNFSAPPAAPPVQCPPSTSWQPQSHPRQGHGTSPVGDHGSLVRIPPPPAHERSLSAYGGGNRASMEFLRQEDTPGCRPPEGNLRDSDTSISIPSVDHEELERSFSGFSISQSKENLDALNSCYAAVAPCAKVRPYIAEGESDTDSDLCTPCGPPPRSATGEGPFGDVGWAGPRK
# Chain of Voltage-gated potassium channel, KQT; KCNQ2(Kv7.2)/KCNQ3(Kv7.3) (O43525 whole entry): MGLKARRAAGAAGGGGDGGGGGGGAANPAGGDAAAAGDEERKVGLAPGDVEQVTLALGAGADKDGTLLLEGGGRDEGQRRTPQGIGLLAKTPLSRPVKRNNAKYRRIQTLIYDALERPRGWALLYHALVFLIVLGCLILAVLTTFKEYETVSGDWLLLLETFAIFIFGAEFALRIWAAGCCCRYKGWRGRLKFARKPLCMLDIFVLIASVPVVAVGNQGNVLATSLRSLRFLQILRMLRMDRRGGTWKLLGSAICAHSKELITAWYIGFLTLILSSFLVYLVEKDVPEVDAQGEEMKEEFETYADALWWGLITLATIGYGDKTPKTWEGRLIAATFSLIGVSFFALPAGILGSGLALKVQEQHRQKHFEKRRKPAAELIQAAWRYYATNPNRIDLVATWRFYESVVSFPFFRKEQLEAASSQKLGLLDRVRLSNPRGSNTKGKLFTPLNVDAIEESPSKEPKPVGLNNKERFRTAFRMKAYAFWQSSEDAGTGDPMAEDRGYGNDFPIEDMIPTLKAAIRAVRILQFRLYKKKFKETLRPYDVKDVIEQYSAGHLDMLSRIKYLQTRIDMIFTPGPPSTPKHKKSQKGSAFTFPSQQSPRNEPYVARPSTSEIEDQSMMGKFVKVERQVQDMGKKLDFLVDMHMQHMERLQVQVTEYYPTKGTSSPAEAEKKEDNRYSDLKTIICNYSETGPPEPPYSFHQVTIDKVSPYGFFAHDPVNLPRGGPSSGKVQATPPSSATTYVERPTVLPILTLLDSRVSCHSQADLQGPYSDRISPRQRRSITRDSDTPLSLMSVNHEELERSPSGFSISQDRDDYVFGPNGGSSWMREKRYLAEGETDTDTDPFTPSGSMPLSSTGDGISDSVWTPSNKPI
# Procedure, shortened: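 CHO cells stably expressing KCNQ2/KCNQ3 were plated at 20,000 cells/well overnight at 37 °C. They were loaded 3 h in buffer containing 5.4 mM RbCl (pH 7.4), then washed three times with 5.4 mM KCl buffer. Compound was applied in 20 mM K+ depolarization buffer for 10 min. Supernatant Rb+ was read by flame atomic absorption at 780 nm against a 0–5 mg/l calibration. EC50 from n = 3.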
# [3] = target: T1, Voltage-gated potassium channel, KQT; KCNQ2(Kv7.2)/KCNQ3(Kv7.3) (Homo sapiens); experiment: Activation of human KCNQ2/Q3 expressed in CHO cells assessed as increase in channel current at -40 mV holding potential at 10 uM by whole cell patch-clamp assay; format: cell-based
# Procedure, shortened: (§1)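 Perforated whole-cell patch clamp was run on CHO cells stably expressing KCNQ2/KCNQ3. Cells were held at −80 mV for 500 ms, stepped to −40 mV for 800 ms, then returned to −80 mV for 800 ms. The activation current and the deactivation tail current were measured, with a time course of current recorded at −40 mV.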
# [4] = target: T1, Voltage-gated potassium channel, KQT; KCNQ2(Kv7.2)/KCNQ3(Kv7.3) (Homo sapiens); experiment: Activation of human KCNQ2/Q3 expressed in CHO cells held at -80 mV for 500 ms followed by depolarized to -40 mV for 800 ms followed by 800 ms pulse-back to -80 mV assessed as increase in both activation and deactivation tail current at 10 uM by whole cell patch-clamp assay
# [5] = Selectivity ratio of EC50 for KCNQ1 to KCNQ2/Q3 by atomic absorption Rb'+ efflux assay
# [6] = target: T2, Potassium voltage-gated channel subfamily KQT member 1 (Homo sapiens, UniProt P51787); experiment: Activation of KCNQ1 expressed in HEK293 cells by atomic absorption Rb'+ efflux assay; format: cell-based
# T2 sequence (P51787 whole entry): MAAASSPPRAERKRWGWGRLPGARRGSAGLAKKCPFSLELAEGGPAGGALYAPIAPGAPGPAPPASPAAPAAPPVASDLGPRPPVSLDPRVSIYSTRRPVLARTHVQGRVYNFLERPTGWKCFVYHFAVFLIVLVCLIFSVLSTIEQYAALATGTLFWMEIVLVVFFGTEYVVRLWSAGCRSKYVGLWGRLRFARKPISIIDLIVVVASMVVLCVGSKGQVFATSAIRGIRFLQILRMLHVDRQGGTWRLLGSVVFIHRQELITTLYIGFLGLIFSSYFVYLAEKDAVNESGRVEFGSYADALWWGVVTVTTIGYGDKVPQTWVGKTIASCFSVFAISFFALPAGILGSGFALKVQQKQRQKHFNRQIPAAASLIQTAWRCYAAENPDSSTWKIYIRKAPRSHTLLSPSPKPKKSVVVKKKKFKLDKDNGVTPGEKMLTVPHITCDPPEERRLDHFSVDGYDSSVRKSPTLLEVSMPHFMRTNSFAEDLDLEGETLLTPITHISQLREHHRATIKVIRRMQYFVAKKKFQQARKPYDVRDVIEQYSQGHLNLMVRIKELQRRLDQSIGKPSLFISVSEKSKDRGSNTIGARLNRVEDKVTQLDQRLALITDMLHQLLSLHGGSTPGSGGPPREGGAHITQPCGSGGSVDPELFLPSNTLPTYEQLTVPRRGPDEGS
# Procedure, shortened: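 HEK293 cells stably expressing KCNQ1 (G418 selection) were plated at 20,000 cells/well overnight. They were loaded 3 h with 5.4 mM RbCl buffer at 37 °C and washed. Compound was applied in 20 mM K+ depolarization buffer for 10 min. Supernatant Rb+ was measured by flame atomic absorption at 780 nm. EC50 from n = 3.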
# [7] = target: T1, Voltage-gated potassium channel, KQT; KCNQ2(Kv7.2)/KCNQ3(Kv7.3) (Homo sapiens); experiment: Activation of human KCNQ2/Q3 expressed in CHO cells held at -80 mV for 500 ms followed by depolarized to -40 mV for 800 ms followed by 800 ms pulse-back to -80 mV assessed as increase in both activation and deactivation tail current at 100 uM by whole cell patch-clamp assay
# [8] = target: T1, Voltage-gated potassium channel, KQT; KCNQ2(Kv7.2)/KCNQ3(Kv7.3) (Homo sapiens); experiment: Activation of human KCNQ2/Q3 expressed in CHO cells assessed as increase in channel current at -40 mV holding potential at 100 uM by whole cell patch-clamp assay; format: cell-based; procedure, shortened: as §1
SMILES,EC50 [2] [µM],further results
Oc1cc(-c2ccccc2)nc2c(-c3ccccc3)c(C(F)(F)F)nn12,,Activity [1]: inactive
O=c1cc(C(F)(F)F)[nH]c2c(-c3c[nH]c4ccccc34)c(C(F)(F)F)nn12,,Activity [1]: inactive
O=c1cc(-c2cc(F)c(F)cc2F)[nH]c2c(-c3ccc(Cl)cc3)c(C(F)(F)F)nn12,0.21,
O=c1cc(-c2cc(F)c(F)c(F)c2F)[nH]c2c(-c3ccccc3)c(C(F)(F)F)nn12,0.6,
O=c1cc(CCl)[nH]c2c(-c3ccc(Cl)cc3)c(C(F)(F)F)nn12,2.33,
O=c1cc(CN2CCCCC2)[nH]c2c(-c3ccccc3)c(C(F)(F)F)nn12,,Activity [1]: inactive
O=c1cc(-c2cc(F)c(Cl)nc2Cl)[nH]c2c(-c3cccc4ccccc34)c(C(F)(F)F)nn12,0.15,Activity [3]: Active; Activity [4]: Active
O=c1cc(-c2cc(F)c(Cl)nc2Cl)[nH]c2c(-c3ccccc3)c(C(F)(F)F)nn12,0.06,Ratio EC50 [5]: 800; Activity [3]: Active; Activity [4]: Active; EC50 [6]: 49.3 µM
O=c1cc(C(F)(F)F)[nH]c2c(-c3ccccc3)c(C(F)(F)F)nn12,1.46,Activity [7]: Active; Activity [8]: Active
Cc1cc(O)n2nc(C(F)(F)F)c(-c3ccccc3)c2n1,,Activity [1]: inactive
CC(C)(C)c1cc(=O)n2nc(C(F)(F)F)c(-c3cccc4ccccc34)c2[nH]1,19.3,
O=c1cc(CCl)[nH]c2c(-c3ccccc3)c(C(F)(F)F)nn12,2.27,Activity [7]: Active; Activity [8]: Active
O=c1cc(-c2cccc([N+](=O)[O-])c2)[nH]c2c(-c3cccs3)c(C(F)(F)F)nn12,0.58,
O=c1cc(CCl)[nH]c2c(-c3cccc4ccccc34)c(C(F)(F)F)nn12,1.25,
CCOC(=O)c1c(C(F)(F)F)nn2c(=O)cc(CCl)[nH]c12,,Activity [1]: inactive
O=c1cc(-c2cccc([N+](=O)[O-])c2)[nH]c2c(-c3ccccc3)c(C(F)(F)F)nn12,0.57,
O=c1cc(C(F)F)[nH]c2c(-c3ccccc3)c(C(F)(F)F)nn12,4.29,
O=c1cc(C(F)(F)F)[nH]c2c(-c3ccccc3)cnn12,,Activity [1]: inactive
COc1ccc(-c2cc(=O)n3nc(C(F)(F)F)c(-c4ccccc4)c3[nH]2)cc1,1.93,
CCOC(=O)Nc1ccc(NCc2ccc(F)cc2)cc1N [EZOGABINE],0.43,Activity [3]: Active
Cc1nn2c(=O)cc(CCl)[nH]c2c1-c1ccccc1,,Activity [1]: inactive
O=c1cc(C(F)(F)F)[nH]c2c(-c3cccc4ccccc34)c(C(F)(F)F)nn12,4.98,
O=c1cc(C(F)(F)F)[nH]c2c(-c3ccc(Cl)cc3)c(C(F)(F)F)nn12,2.06,
CC(C)(C)c1cc(=O)n2nc(C(F)(F)F)c(-c3ccccc3)c2[nH]1,6.19,
O=c1cc(-c2cc(F)c(F)c(F)c2F)[nH]c2c(-c3cccs3)c(C(F)(F)F)nn12,0.16,
COc1ccc(-c2c(C(F)(F)F)nn3c(=O)cc(-c4cc(F)c(Cl)nc4Cl)[nH]c23)cc1OC,0.23,

# — ChEMBL document CHEMBL1687897, “Design, synthesis and biological activity of pyrazolo[1,5-a]pyrimidin-7(4H)-ones as novel Kv7/KCNQ potassium channel activators” (Eur J Med Chem, 2011)
